Reference: ChEMBL document CHEMBL5661970 (Cancer Res, 2006)
The source made the active and inactive calls. The rule behind the calls is not given here.

What was measured:
OVCAR-3 = experiment: Antitumor activity against human OVCAR-3 cells xenografted in gamma-irradiation induced RH-rnu/rnu athymic rat assessed as tumor growth inhibition at 0.2 mg/kg, po administered once daily for 2 weeks and measured on day 14 relative to control; assay type: functional; conditions: OVCAR-3, light or radiation study, 336 h, read-out: TGI
How it was run: (§1)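 Rats were γ-irradiated with 7 Gy whole body, and 24 h later received s.c. tumor cells. Fragments (20-30 mg) from ~1,500 mm3 tumors were then implanted s.c. into irradiated athymic rats. Oral dosing at 0.2 or 1 mg/kg or vehicle ran once daily for 2 weeks from day 0. Tumors were measured with calipers twice weekly (length×width²×0.5). TGI% was taken versus vehicle on day 14 (BxPC-3: day 13), with an unpaired t test on RTV.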

[1] = Apparent oral volume of distribution in F344/N JcL-rnu athymic rat at 0.2 mg/kg, po measured upto 72 hrs by HPLC-MS/MS analysis; assay type: ADME, organism-based; conditions: in vivo
How it was run: (§2)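 Female F344/N JcL-rnu rats, four per group, single p.o. dose suspended in 0.5% methyl cellulose. Tail-vein blood sampled at set times to 72 h. Serum spiked with internal standard, deproteinated with acetonitrile, analysed by HPLC-MS/MS. Parameters derived by noncompartmental analysis.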

A549 = experiment: Antitumor activity against human A549 cells xenografted in F344/N Jcl-rnu athymic rat assessed as reduction in number of CD31-positive cells in viable regions of tumor at 1.0 mg/kg, po administered once daily for 7 days by immunofluorescence staining analysis relative to control; conditions: time 7 day
[2] = Half life in F344/N JcL-rnu athymic rat at 5 mg/kg, po measured upto 72 hrs by HPLC-MS/MS analysis; assay type: ADME, organism-based; conditions: in vivo; how it was run: as §2
[3] = Apparent oral volume of distribution in F344/N JcL-rnu athymic rat at 1 mg/kg, po measured upto 72 hrs by HPLC-MS/MS analysis; assay type: ADME, organism-based; conditions: in vivo; how it was run: as §2
[4] = Tmax in F344/N JcL-rnu athymic rat at 0.2 mg/kg, po measured upto 72 hrs by HPLC-MS/MS analysis; assay type: ADME, organism-based; conditions: in vivo; how it was run: as §2
[5] = Cmax in F344/N JcL-rnu athymic rat at 1 mg/kg, po measured upto 72 hrs by HPLC-MS/MS analysis; assay type: ADME, organism-based; conditions: in vivo; how it was run: as §2
[6] = target: Platelet-derived growth factor receptor beta (Homo sapiens, UniProt P09619); experiment: Inhibition of PDGFR-beta phosphorylation in serum starved human NHDF cells incubated for 1 hr by immunoblotting analysis; assay type: cell-based
How it was run: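 Cells starved overnight in basic medium with 0.5% FBS, incubated 1 h with compound or 0.1% DMSO, then stimulated with human recombinant ligand for 5 min at 37°C. Lysates immunoprecipitated with receptor antibody and immunoblotted for phosphotyrosine. IC50 from nonlinear regression of percentage inhibition (n = 4).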

[7] = AUC (0-infinity) in F344/N JcL-rnu athymic rat at 0.2 mg/kg, po measured upto 72 hrs by HPLC-MS/MS analysis; assay type: ADME, organism-based; conditions: in vivo
How it was run: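 Female athymic rats, four per group, given a single oral dose suspended in 0.5% methyl cellulose in water. Tail-vein blood was drawn at set times up to 72 h. Serum was spiked with internal standard, deproteinated with acetonitrile and analysed by HPLC-MS/MS. AUCinf came from noncompartmental analysis.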

LS174T = experiment: Antitumor activity against human LS174T cells xenografted in gamma-irradiation induced RH-rnu/rnu athymic rat assessed as tumor growth inhibition at 0.2 mg/kg, po administered once daily for 2 weeks and measured on day 14 relative to control; assay type: functional; conditions: light or radiation study, 336 h, read-out: TGI; how it was run: as §1
[8] = Cmax in F344/N JcL-rnu athymic rat at 5 mg/kg, po measured upto 72 hrs by HPLC-MS/MS analysis; assay type: ADME, organism-based; conditions: in vivo; how it was run: as §2
MDA-MB-231 = experiment: Antitumor activity against human MDA-MB-231 cells xenografted in gamma-irradiation induced RH-rnu/rnu athymic rat assessed as tumor growth inhibition at 0.2 mg/kg, po administered once daily for 2 weeks and measured on day 14 relative to control; assay type: functional; conditions: MDA-MB-231, light or radiation study, 336 h, read-out: TGI; how it was run: as §1
CAKI-1 = experiment: Antitumor activity against human CAKI-1 cells xenografted in gamma-irradiation induced RH-rnu/rnu athymic rat assessed as tumor growth inhibition at 0.2 mg/kg, po administered once daily for 2 weeks and measured on day 14 relative to control; assay type: functional; conditions: CAKI-1, light or radiation study, 336 h, read-out: TGI; how it was run: as §1
HUVEC = experiment: Antiproliferative activity against bFGF-induced human HUVEC cells assessed as cell viability incubated for 72 hrs by WST-1 assay
[9] = Inhibition of IGF-1R phosphorylation in serum starved human HT-29 cells incubated for 1 hr by immunoblotting analysis; assay type: cell-based
How it was run: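 Cells starved overnight in basic medium with 0.5% FBS, incubated 1 h with compound or 0.1% DMSO, then stimulated 5 min at 37°C with human recombinant cognate ligand. Receptor immunoprecipitated from lysate and immunoblotted for phosphotyrosine; IC50 by nonlinear regression of percent inhibition, n = 4.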

SK-HEP1 = experiment: Antitumor activity against human SK-HEP1 cells xenografted in gamma-irradiation induced RH-rnu/rnu athymic rat assessed as tumor growth inhibition at 1.0 mg/kg, po administered once daily for 2 weeks and measured on day 14 relative to control; assay type: functional; conditions: SK-HEP1, light or radiation study, 336 h, read-out: TGI
Calu-6 [10] = experiment: Antitumor activity against human Calu-6 cells xenografted in RH-rnu/rnu athymic rat assessed as tumor growth inhibition at 1.0 mg/kg, po administered […] by DCE-MRI analysis; assay type: functional, organism-based
How it was run: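 Calu-6 tumor-bearing athymic rats were randomized at 274-287 mm3 and dosed orally at 0.2 or 1.0 mg/kg or vehicle once daily on days 0-13. Tumor growth was followed by T2-weighted MRI at 1.5 T through day 21.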

[11] = Half life in F344/N JcL-rnu athymic rat at 0.2 mg/kg, po measured upto 72 hrs by HPLC-MS/MS analysis; assay type: ADME, organism-based; conditions: in vivo; how it was run: as §2
Calu-6 [12] = experiment: Antitumor activity against human Calu-6 cells xenografted in RH-rnu/rnu athymic rat assessed as tumor growth inhibition at 1.0 mg/kg, po administered once daily for 2 to 21 days by DCE-MRI analysis; conditions: time 2-21 day
Insulin receptor = Insulin receptor (Homo sapiens, UniProt P06213); experiment: Inhibition of insulin-R (unknown origin) in presence of ATP
How it was run: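 Cell-free kinase assay using recombinant tyrosine kinases with 1 μmol/L ATP, run in quadruplicate. IC50 values determined.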

DU-145 = experiment: Antitumor activity against human DU-145 cells xenografted in gamma-irradiation induced RH-rnu/rnu athymic rat assessed as tumor growth inhibition at 0.2 mg/kg, po administered once daily for 2 weeks and measured on day 14 relative to control; assay type: functional; conditions: DU-145, light or radiation study, 336 h, read-out: TGI; how it was run: as §1
ZR-75-1 = experiment: Antitumor activity against human ZR-75-1 cells xenografted in gamma-irradiation induced RH-rnu/rnu athymic rat assessed as tumor growth inhibition at 1.0 mg/kg, po administered once daily for 2 weeks and measured on day 14 relative to control; assay type: functional; conditions: ZR-75-1, light or radiation study, 336 h, read-out: TGI
[13] = target: Mitogen-activated protein kinase 1 (Homo sapiens, UniProt P28482); experiment: Inhibition of ERK2 phosphorylation in EGF-stimulated serum-starved human HUVEC cells by immunoblotting analysis; assay type: cell-based
Mitogen-activated protein kinase 1, sequence (P28482 whole entry): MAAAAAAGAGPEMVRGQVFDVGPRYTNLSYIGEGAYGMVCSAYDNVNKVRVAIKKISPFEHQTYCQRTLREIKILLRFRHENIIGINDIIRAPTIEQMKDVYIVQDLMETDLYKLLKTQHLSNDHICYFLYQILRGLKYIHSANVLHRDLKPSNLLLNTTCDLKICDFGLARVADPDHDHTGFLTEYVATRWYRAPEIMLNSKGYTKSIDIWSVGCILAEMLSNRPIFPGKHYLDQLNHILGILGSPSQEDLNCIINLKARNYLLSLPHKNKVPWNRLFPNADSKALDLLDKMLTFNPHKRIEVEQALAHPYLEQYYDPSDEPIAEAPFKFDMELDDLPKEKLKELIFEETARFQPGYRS

Insulin receptor, sequence (P06213 28-758 limits assumed): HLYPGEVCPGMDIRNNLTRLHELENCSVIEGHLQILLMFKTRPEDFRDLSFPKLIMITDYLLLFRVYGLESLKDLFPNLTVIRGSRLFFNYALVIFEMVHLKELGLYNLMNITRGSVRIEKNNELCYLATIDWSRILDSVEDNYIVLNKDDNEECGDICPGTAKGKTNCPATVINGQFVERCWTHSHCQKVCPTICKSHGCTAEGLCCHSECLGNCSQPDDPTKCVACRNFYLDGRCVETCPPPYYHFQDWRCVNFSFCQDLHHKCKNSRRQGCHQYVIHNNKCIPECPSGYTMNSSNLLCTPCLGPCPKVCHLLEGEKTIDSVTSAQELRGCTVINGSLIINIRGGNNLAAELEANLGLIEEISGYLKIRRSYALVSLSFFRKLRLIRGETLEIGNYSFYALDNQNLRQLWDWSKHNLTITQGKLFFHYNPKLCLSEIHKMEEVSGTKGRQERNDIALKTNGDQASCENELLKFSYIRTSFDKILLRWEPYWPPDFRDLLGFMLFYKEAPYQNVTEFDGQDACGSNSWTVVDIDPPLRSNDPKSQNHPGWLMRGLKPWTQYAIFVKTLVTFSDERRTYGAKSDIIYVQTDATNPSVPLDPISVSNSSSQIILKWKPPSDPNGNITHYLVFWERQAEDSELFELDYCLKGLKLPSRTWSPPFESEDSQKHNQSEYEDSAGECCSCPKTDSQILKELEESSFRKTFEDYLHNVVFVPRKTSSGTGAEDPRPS
Insulin receptor, sequence (P06213 763-1382 limits assumed): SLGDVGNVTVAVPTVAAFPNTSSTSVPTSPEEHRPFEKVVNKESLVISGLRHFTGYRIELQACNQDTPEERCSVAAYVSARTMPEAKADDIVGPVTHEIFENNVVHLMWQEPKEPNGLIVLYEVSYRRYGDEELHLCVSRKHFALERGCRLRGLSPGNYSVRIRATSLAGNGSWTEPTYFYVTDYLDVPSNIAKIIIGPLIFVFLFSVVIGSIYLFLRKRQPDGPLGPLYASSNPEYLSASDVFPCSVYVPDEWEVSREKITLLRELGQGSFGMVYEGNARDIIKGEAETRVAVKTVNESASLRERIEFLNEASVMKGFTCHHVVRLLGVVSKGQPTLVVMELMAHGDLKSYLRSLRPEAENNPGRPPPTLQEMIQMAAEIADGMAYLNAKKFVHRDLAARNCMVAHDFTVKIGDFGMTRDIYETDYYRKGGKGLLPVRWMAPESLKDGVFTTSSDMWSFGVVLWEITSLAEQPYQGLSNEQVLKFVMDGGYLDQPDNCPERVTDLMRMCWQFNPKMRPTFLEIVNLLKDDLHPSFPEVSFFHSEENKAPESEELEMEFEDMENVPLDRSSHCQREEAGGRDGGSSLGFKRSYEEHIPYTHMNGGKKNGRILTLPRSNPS

## COc1cc2nccc(Oc3ccc(NC(=O)Nc4cc(C)on4)c(Cl)c3)c2cc1OC [TIVOZANIB]
OVCAR-3
  inhibition in vivo at 0.2 mg/kg: 25%
[1]
  Vd/F: 1.4 L/kg
A549
  Activity: 78.2%
[2]
  half-life: […]
[3]
  Vd/F: 1.54 L/kg
[4]
  Tmax: 2.63 h
[5]
  Cmax: 484 ng/mL
[6]
  IC50: […]
[7]
  AUC(0-inf): 1640 ng·h/mL
LS174T
  inhibition in vivo at 0.2 mg/kg: 85.7%
[8]
  Cmax: 2820 ng/mL
MDA-MB-231
  inhibition in vivo at 0.2 mg/kg: 77%
CAKI-1
  inhibition in vivo at 0.2 mg/kg: 26.9%
HUVEC
  IC50: > 300 nM
[9]
  IC50: Not Determined(Insoluble)
SK-HEP1
  inhibition in vivo at 1 mg/kg: 89.9%
Calu-6 [10]
  Activity: Active
[11]
  half-life: 7.78 h
Calu-6 [12]
  Activity: Active
Insulin receptor
  IC50: > 1000 nM
DU-145
  inhibition in vivo at 0.2 mg/kg: 90.6%
ZR-75-1
  inhibition in vivo at 1 mg/kg: 94.3%
[13]
  inhibition: inactive
